Experimental data gathered from unrelated publications.
Organism: Plasmodium falciparum
Effect on: parasite growth

SMILES	technique	strain	time	notes	IC50
NC(N)=NC(=O)c1cc(C#Cc2ccc(C(F)(F)F)c(C(=O)Nc3ccccn3)c2)cc(C(F)(F)F)c1		K1		drug-resistant strain, blood stage	19 nM
CCN(CC)CCCC(C)Nc1ccnc2cc(Cl)ccc12 (stereo not shown)		DD2		drug-resistant strain, blood stage	102 nM
Brc1ccc2c(c1)nc(N1CCNCC1)n2Cc1ccccc1		K1		drug-resistant strain, blood stage	64 nM
COC1=CC(c2ccc[nH]2)=NC1=Cc1ccc(CCCCCCCCCCO)[nH]1		DD2		drug-resistant strain, blood stage	80 nM
CCN(CC)CCCC(C)Nc1ccnc2cc(Cl)ccc12 (stereo not shown)		D6		blood stage	0.02 µg/mL
CCc1ccc(C2=NC(=Cc3ccc(CCCCCCCCCC(C)O)[nH]3)C(OC)=C2)[nH]1 (stereo not shown)		DD2		drug-resistant strain, blood stage	15 nM
CCN(CC)CCCC(C)Nc1ccnc2cc(Cl)ccc12 (stereo not shown)		W2		drug-resistant strain	310 nM
NC1CCN(c2nc3cc(Cl)ccc3n2Cc2ccccc2)CC1		K1		drug-resistant strain, blood stage	14 nM
O=C(Nc1ccc(F)cc1C(=O)O)c1ccc(-c2ccccc2)cc1	resazurin	NF54	48 h	gametocyte	9.43 nM
COC1=CC(c2ccco2)=NC1=Cc1ccc(CCCCCCCCCC(C)O)[nH]1 (stereo not shown)		7G8		drug-resistant strain, blood stage	> 2500 nM
OC(c1cc(C(F)(F)F)nc2c(C(F)(F)F)cccc12)C1CCCCN1 (stereo not shown)		3D7		blood stage	4.8 nM
CC1=C(C)C(c2ccc[nH]2)=NC1=Cc1ccc(CCCCCCCCCC(C)O)[nH]1 (stereo not shown)		DD2		drug-resistant strain, blood stage	1190 nM
CCN(CC)CCCC(C)Nc1ccnc2cc(Cl)ccc12 (stereo not shown)		DD2		drug-resistant strain	102 nM
CCN(CC)CCCC(C)Nc1ccnc2cc(Cl)ccc12 (stereo not shown)	imaging	W2	48 h	drug-resistant strain, blood stage	0.234 µg/mL
CCN(CC)CCCC(C)Nc1ccnc2cc(Cl)ccc12 (stereo not shown)		W2		drug-resistant strain, blood stage	0.15 µg/mL
NCCNc1nc2cc(Cl)ccc2n1Cc1ccccc1		K1		drug-resistant strain, blood stage	339 nM
COc1cc(CO)c(-c2ccc3c(c2O)[C@@H](C)N[C@H](C)C3)c2cccc(O)c12	SYBR Green	W2		drug-resistant strain, blood stage	303 nM
COC1=CC(c2cccn2C)=NC1=Cc1ccc(CCCCCCCCCC(C)O)[nH]1 (stereo not shown)		DD2		drug-resistant strain, blood stage	> 2500 nM
CCN(CC)CCCC(C)Nc1ccnc2cc(Cl)ccc12 (stereo not shown)				blood stage	10.9 nM
COC1=CC(c2ccc[nH]2)=NC1=Cc1ccc(CCCCCCCCCCCO)[nH]1		DD2		drug-resistant strain, blood stage	36 nM
CCN(CC)CCCC(C)Nc1ccnc2cc(Cl)ccc12 (stereo not shown)		K1		drug-resistant strain, blood stage	280 nM
CCCCCCCCCCOc1cc2c(O)c(C(=O)OCC)cnc2cc1OCC	SYBR Green	HB3		blood stage	< 5.7 nM
CCN(CC)CCCC(C)Nc1ccnc2cc(Cl)ccc12 (stereo not shown)		W2	72 h	drug-resistant strain	360 nM
COC1=CC(c2ccc[nH]2)=NC1=Cc1ccc(CCCCCCCCCCCCO)[nH]1		7G8		drug-resistant strain, blood stage	58 nM
Clc1ccc2c(nc(N3CCNCC3)n2Cc2ccccc2)c1Cl		K1		drug-resistant strain, blood stage	32 nM
